Measurements as given in ChEMBL document CHEMBL1133614, “Novel radiotracers for imaging the serotonin transporter by positron emission tomography: synthesis, radiosynthesis, and in vitro and ex vivo evaluation of (11)C-labeled 2-(phenylthio)araalkylamines” (J Med Chem, 2000).

Columns and labels:
[1] = Half-life of washout rate of radioactivity from the cerebellum.; type: ADME, tissue-based
Outline: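 Rats received the 11C tracer by tail vein (3-30 MBq, 350-450 ng, buffered saline), 3 per time point. Cerebellar radioactivity (%ID/g) was followed over time after injection, and the half-life of its washout was derived from that time course.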

[2] = Log P at pH 7.4; type: physicochemical; details: buffer
Outline: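 Partition of the radiolabelled compound between 1-octanol and 0.02 M phosphate buffer at pH 7.4.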

Rattus norvegicus [3] = species on record: Rattus norvegicus; assay: Biodistribution of radioactivity in rat thalamus upon Tail-Vein injection of [11C]-labeled compound after 15 min; type: ADME, organism-based; details: in vivo, iv, 0.25 h
Rattus norvegicus [4] = species on record: Rattus norvegicus; assay: Biodistribution of radioactivity in rat thalamus upon Tail-Vein injection of [11C]-labeled compound after 30 min; type: ADME, organism-based; details: in vivo, iv, 0.5 h
Rattus norvegicus [5] = species on record: Rattus norvegicus; assay: Biodistribution of radioactivity in rat blood upon Tail-Vein injection of [11C]-labeled compound after 15 min; type: ADME, organism-based; details: in vivo, iv, 0.25 h
Rattus norvegicus [6] = species on record: Rattus norvegicus; assay: Biodistribution of radioactivity in rat blood upon Tail-Vein injection of [11C]-labeled compound after 30 min upon; type: ADME, organism-based; details: in vivo, iv, 0.5 h
Rattus norvegicus [7] = species on record: Rattus norvegicus; assay: Biodistribution of radioactivity in rat blood upon Tail-Vein injection of [11C]-labeled compound after 5 min; type: ADME, organism-based; details: in vivo, iv
Rattus norvegicus [8] = species on record: Rattus norvegicus; assay: Biodistribution of radioactivity in rat blood upon Tail-Vein injection of [11C]-labeled compound after 60 min; type: ADME, organism-based; details: in vivo, iv, 1 h
Rattus norvegicus [9] = species on record: Rattus norvegicus; assay: Biodistribution of radioactivity in rat cerebellum upon Tail-Vein injection of [11C]-labeled compound after 15 min; type: ADME, organism-based; details: in vivo, iv, 0.25 h
Rattus norvegicus [10] = species on record: Rattus norvegicus; assay: Biodistribution of radioactivity in rat cerebellum upon Tail-Vein injection of [11C]-labeled compound after 30 min; type: ADME, organism-based; details: in vivo, iv, 0.5 h
Rattus norvegicus [11] = species on record: Rattus norvegicus; assay: Biodistribution of radioactivity in rat cerebellum upon Tail-Vein injection of [11C]-labeled compound after 5 min; type: ADME, organism-based; details: in vivo, iv
Rattus norvegicus [12] = species on record: Rattus norvegicus; assay: Biodistribution of radioactivity in rat cerebellum upon Tail-Vein injection of [11C]-labeled compound after 60 min; type: ADME, organism-based; details: in vivo, iv, 1 h
Rattus norvegicus [13] = species on record: Rattus norvegicus; assay: Biodistribution of radioactivity in rat cortex upon Tail-Vein injection of [11C]-labeled compound after 15 min; type: ADME, organism-based; details: in vivo, iv, 0.25 h
Rattus norvegicus [14] = species on record: Rattus norvegicus; assay: Biodistribution of radioactivity in rat cortex upon Tail-Vein injection of [11C]-labeled compound after 30 min; type: ADME, organism-based; details: in vivo, iv, 0.5 h
Rattus norvegicus [15] = species on record: Rattus norvegicus; assay: Biodistribution of radioactivity in rat thalamus upon Tail-Vein injection of [11C]-labeled compound after 5 min; type: ADME, organism-based; details: in vivo, iv
Rattus norvegicus [16] = species on record: Rattus norvegicus; assay: Biodistribution of radioactivity in rat cortex upon Tail-Vein injection of [11C]-labeled compound after 5 min; type: ADME, organism-based; details: in vivo, iv
Rattus norvegicus [17] = species on record: Rattus norvegicus; assay: Biodistribution of radioactivity in rat cortex upon Tail-Vein injection of [11C]-labeled compound after 60 min; type: ADME, organism-based; details: in vivo, iv, 1 h
Rattus norvegicus [18] = species on record: Rattus norvegicus; assay: Biodistribution of radioactivity in rat hippocampus upon Tail-Vein injection of [11C]-labeled compound after 15 min; type: ADME, organism-based; details: in vivo, iv, 0.25 h
Rattus norvegicus [19] = species on record: Rattus norvegicus; assay: Biodistribution of radioactivity in rat hippocampus upon Tail-Vein injection of [11C]-labeled compound after 30 min; type: ADME, organism-based; details: in vivo, iv, 0.5 h
Rattus norvegicus [20] = species on record: Rattus norvegicus; assay: Biodistribution of radioactivity in rat hippocampus upon Tail-Vein injection of [11C]-labeled compound after 5 min; type: ADME, organism-based; details: in vivo, iv
Rattus norvegicus [21] = species on record: Rattus norvegicus; assay: Biodistribution of radioactivity in rat hippocampus upon Tail-Vein injection of [11C]-labeled compound after 60 min; type: ADME, organism-based; details: in vivo, iv, 1 h
Rattus norvegicus [22] = species on record: Rattus norvegicus; assay: Biodistribution of radioactivity in rat hypothalamus upon Tail-Vein injection of [11C]-labeled compound after 15 min; type: ADME, organism-based; details: in vivo, iv, 0.25 h
Rattus norvegicus [23] = species on record: Rattus norvegicus; assay: Biodistribution of radioactivity in rat hypothalamus upon Tail-Vein injection of [11C]-labeled compound after 30 min; type: ADME, organism-based; details: in vivo, iv, 0.5 h
Rattus norvegicus [24] = species on record: Rattus norvegicus; assay: Biodistribution of radioactivity in rat hypothalamus upon Tail-Vein injection of [11C]-labeled compound after 5 min; type: ADME, organism-based; details: in vivo, iv
Rattus norvegicus [25] = species on record: Rattus norvegicus; assay: Biodistribution of radioactivity in rat hypothalamus upon Tail-Vein injection of [11C]-labeled compound after 60 min; type: ADME, organism-based; details: in vivo, iv, 1 h
Rattus norvegicus [26] = species on record: Rattus norvegicus; assay: Biodistribution of radioactivity in rat striatum upon Tail-Vein injection of [11C]-labeled compound after 15 min; type: ADME, organism-based; details: in vivo, iv, 0.25 h
Rattus norvegicus [27] = species on record: Rattus norvegicus; assay: Biodistribution of radioactivity in rat striatum upon Tail-Vein injection of [11C]-labeled compound after 30 min; type: ADME, organism-based; details: in vivo, iv, 0.5 h
Rattus norvegicus [28] = species on record: Rattus norvegicus; assay: Biodistribution of radioactivity in rat striatum upon Tail-Vein injection of [11C]-labeled compound after 5 min; type: ADME, organism-based; details: in vivo, iv
Rattus norvegicus [29] = species on record: Rattus norvegicus; assay: Biodistribution of radioactivity in rat striatum upon Tail-Vein injection of [11C]-labeled compound after 60 min; type: ADME, organism-based; details: in vivo, iv, 1 h
[30] = biological target: Sodium-dependent noradrenaline transporter (Homo sapiens, UniProt P23975); assay: In vitro binding affinity on cloned Norepinephrine transporter
Outline: (§1)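 Competition binding in triplicate on membranes from cloned human transporters. Buffer 50 mM Tris-Cl pH 7.4 with 150 mM NaCl/5 mM KCl (SERT, NET) or 100 mM NaCl (DAT). Incubated 40 min at 37 °C, then filtered on PEI-soaked GF/B filters. Nonspecific binding set with duloxetine 1 µM (SERT), desipramine 10 µM (NET) or nomifensine 10 µM (DAT). IC50 from nonlinear fit; Ki by Cheng-Prusoff.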

[31] = biological target: Sodium-dependent serotonin transporter (Homo sapiens, UniProt P31645); assay: In vitro binding affinity on cloned Serotonin transporter
Outline: as §1, with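 “transporters. Radioligands: SERT [3H]paroxetine 0.2 nM with 10.3 µg protein, NET [3H]nisoxetine 1.0 nM with 16.9 µg, DAT [3H]WIN 35,428 1.0 nM with 6.2 µg.” for “transporters.”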

Rattus norvegicus [32] = species on record: Rattus norvegicus; assay: Biodistribution of radioactivity in rat thalamus upon Tail-Vein injection of [11C]-labeled compound after 60 min; type: ADME, organism-based; details: in vivo, iv, 1 h
[33] = biological target: Sodium-dependent dopamine transporter (Homo sapiens, UniProt Q01959); assay: In vitro binding affinity on cloned Dopamine transporter
Outline: as §1, with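 “transporters. Radioligands: SERT [3H]paroxetine 0.2 nM with 10.3 µg protein, NET [3H]nisoxetine 1.0 nM with 16.9 µg, DAT [3H]WIN 35,428 1.0 nM with 6.2 µg.” for “transporters.”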

Rattus norvegicus [34] = species on record: Rattus norvegicus; assay: Biodistribution of radioactivity in rat thalamus upon Tail-Vein injection of [11C]-labeled compound after 45 min; type: ADME, organism-based; details: in vivo, iv, 0.75 h
Rattus norvegicus [35] = species on record: Rattus norvegicus; assay: Biodistribution of radioactivity in rat blood upon Tail-Vein injection of [11C]-labeled compound after 30 min; type: ADME, organism-based; details: in vivo, iv, 0.5 h
Rattus norvegicus [36] = species on record: Rattus norvegicus; assay: Biodistribution of radioactivity in rat blood upon Tail-Vein injection of [11C]-labeled compound after 45 min; type: ADME, organism-based; details: in vivo, iv, 0.75 h
Rattus norvegicus [37] = species on record: Rattus norvegicus; assay: Biodistribution of radioactivity in rat cerebellum upon Tail-Vein injection of [11C]-labeled compound after 45 min; type: ADME, organism-based; details: in vivo, iv, 0.75 h
Rattus norvegicus [38] = species on record: Rattus norvegicus; assay: Biodistribution of radioactivity in rat cortex upon Tail-Vein injection of [11C]-labeled compound after 45 min; type: ADME, organism-based; details: in vivo, iv, 0.75 h
Rattus norvegicus [39] = species on record: Rattus norvegicus; assay: Biodistribution of radioactivity in rat hippocampus upon Tail-Vein injection of [11C]-labeled compound after 45 min; type: ADME, organism-based; details: in vivo, iv, 0.75 h
Rattus norvegicus [40] = species on record: Rattus norvegicus; assay: Biodistribution of radioactivity in rat hypothalamus upon Tail-Vein injection of [11C]-labeled compound after 45 min; type: ADME, organism-based; details: in vivo, iv, 0.75 h
Rattus norvegicus [41] = species on record: Rattus norvegicus; assay: Biodistribution of radioactivity in rat striatum upon Tail-Vein injection of [11C]-labeled compound after 45 min; type: ADME, organism-based; details: in vivo, iv, 0.75 h

Sodium-dependent serotonin transporter, sequence (P31645 whole entry): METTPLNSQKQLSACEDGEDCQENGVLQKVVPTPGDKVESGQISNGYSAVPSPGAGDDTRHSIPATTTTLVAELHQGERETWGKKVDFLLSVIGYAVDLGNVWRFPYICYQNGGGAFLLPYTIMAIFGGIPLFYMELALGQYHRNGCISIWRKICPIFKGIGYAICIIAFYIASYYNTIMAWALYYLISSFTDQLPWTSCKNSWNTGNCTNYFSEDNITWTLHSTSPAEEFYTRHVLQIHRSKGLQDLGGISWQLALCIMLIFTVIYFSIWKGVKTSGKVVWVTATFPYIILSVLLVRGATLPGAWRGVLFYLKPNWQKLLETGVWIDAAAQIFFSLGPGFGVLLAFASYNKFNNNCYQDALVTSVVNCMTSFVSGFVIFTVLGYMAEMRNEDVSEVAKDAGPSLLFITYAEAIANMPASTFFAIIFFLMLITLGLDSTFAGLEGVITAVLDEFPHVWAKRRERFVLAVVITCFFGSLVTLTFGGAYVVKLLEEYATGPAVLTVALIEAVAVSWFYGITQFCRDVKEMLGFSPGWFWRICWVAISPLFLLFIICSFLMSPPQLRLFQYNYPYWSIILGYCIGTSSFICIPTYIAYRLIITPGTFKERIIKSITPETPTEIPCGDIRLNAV
Sodium-dependent dopamine transporter, sequence (Q01959 whole entry): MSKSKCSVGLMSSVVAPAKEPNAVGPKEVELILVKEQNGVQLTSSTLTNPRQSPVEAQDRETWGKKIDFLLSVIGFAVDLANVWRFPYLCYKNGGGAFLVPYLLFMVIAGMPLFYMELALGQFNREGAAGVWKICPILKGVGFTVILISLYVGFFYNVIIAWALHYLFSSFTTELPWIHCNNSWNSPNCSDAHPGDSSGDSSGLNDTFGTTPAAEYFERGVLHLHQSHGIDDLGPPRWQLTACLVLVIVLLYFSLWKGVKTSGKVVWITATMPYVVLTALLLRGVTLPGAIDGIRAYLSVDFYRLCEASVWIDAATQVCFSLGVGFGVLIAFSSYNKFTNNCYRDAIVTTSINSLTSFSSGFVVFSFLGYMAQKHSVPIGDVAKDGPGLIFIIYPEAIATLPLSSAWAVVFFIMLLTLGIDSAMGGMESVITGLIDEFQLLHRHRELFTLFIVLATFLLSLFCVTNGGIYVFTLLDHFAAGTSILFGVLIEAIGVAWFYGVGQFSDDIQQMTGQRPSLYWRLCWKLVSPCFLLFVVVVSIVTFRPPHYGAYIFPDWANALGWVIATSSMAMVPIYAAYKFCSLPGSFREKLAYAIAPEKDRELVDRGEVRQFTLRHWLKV
Sodium-dependent noradrenaline transporter, sequence (P23975 whole entry): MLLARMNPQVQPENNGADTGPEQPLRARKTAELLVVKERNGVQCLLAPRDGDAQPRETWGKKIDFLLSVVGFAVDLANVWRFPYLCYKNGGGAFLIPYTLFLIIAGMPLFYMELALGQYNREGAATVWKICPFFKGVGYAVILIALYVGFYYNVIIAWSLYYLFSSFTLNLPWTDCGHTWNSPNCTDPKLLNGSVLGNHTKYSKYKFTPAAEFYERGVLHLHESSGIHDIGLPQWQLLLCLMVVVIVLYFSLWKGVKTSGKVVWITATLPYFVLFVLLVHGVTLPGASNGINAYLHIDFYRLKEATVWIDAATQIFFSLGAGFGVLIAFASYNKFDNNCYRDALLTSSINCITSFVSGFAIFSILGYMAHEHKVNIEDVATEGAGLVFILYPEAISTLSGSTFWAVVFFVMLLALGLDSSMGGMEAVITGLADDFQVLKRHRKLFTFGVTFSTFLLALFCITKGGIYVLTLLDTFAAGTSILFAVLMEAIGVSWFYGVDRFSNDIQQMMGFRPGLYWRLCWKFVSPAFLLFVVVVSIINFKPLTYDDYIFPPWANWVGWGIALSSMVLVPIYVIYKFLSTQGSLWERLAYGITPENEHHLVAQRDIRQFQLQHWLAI

Row | T1/2 [1] | ID/g (Rattus norvegicus [3]) | ID/g (Rattus norvegicus [4]) | ID/g (Rattus norvegicus [5]) | ID/g (Rattus norvegicus [7]) | ID/g (Rattus norvegicus [8]) | ID/g (Rattus norvegicus [9]) | ID/g (Rattus norvegicus [10]) | ID/g (Rattus norvegicus [11]) | ID/g (Rattus norvegicus [12]) | ID/g (Rattus norvegicus [13]) | ID/g (Rattus norvegicus [14]) | ID/g (Rattus norvegicus [15]) | ID/g (Rattus norvegicus [16]) | ID/g (Rattus norvegicus [17]) | ID/g (Rattus norvegicus [18]) | ID/g (Rattus norvegicus [19]) | ID/g (Rattus norvegicus [20]) | ID/g (Rattus norvegicus [21]) | ID/g (Rattus norvegicus [22]) | SMILES | other results
1 | 25.4 min | 1.54% | 1.65% | 0.28% | 0.39% | 0.08% | 0.75% | 0.47% | 1.03% | 0.23% | 1.33% | 1.14% | 1.43% | 1.39% | 0.73% | 1.12% | 1.04% | 1.06% | 0.74% | 1.48% | CN(C)Cc1ccccc1Sc1ccc(Cl)cc1N | logD ([2]; read-out: logD): 3.55; ID/g (Rattus norvegicus [6]): 0.14%; ID/g (Rattus norvegicus [23]): 1.47%; ID/g (Rattus norvegicus [24]): 1.36%; ID/g (Rattus norvegicus [25]): 1.19%; ID/g (Rattus norvegicus [26]): 1.34%; ID/g (Rattus norvegicus [27]): 1.17%; ID/g (Rattus norvegicus [28]): 1.36%; ID/g (Rattus norvegicus [29]): 0.79%; Ki [30]: 230 nM; Ki [31]: 0.27 nM; ID/g (Rattus norvegicus [32]): 1.24%; Ki [33]: 115 nM
2 | 15.6 min | 1.21% | 0.8% | 0.31% | 0.58% | 0.06% | 0.54% | 0.27% | 0.76% | 0.07% | 1.29% | 0.74% | 1.15% | 1.46% | 0.32% | 1.06% | 0.72% | 1.13% | 0.35% | 1.39% | CN(C)Cc1ccccc1Sc1ccc(C#N)cc1N [DASB] | logD [2]: 2.707; ID/g (Rattus norvegicus [34]): 0.64%; ID/g (Rattus norvegicus [35]): 0.22%; ID/g (Rattus norvegicus [36]): 0.1%; ID/g (Rattus norvegicus [37]): 0.13%; ID/g (Rattus norvegicus [38]): 0.48%; ID/g (Rattus norvegicus [39]): 0.49%; ID/g (Rattus norvegicus [23]): 1.02%; ID/g (Rattus norvegicus [40]): 0.8%; ID/g (Rattus norvegicus [24]): 1.25%; ID/g (Rattus norvegicus [25]): 0.62%; ID/g (Rattus norvegicus [26]): 1.24%; ID/g (Rattus norvegicus [27]): 0.77%; ID/g (Rattus norvegicus [41]): 0.55%; ID/g (Rattus norvegicus [28]): 1.24%; ID/g (Rattus norvegicus [29]): 0.35%; Ki [31]: 1.1 nM; ID/g (Rattus norvegicus [32]): 0.49%; Ki [33]: 1420 nM
